This is an account of results in ChEMBL document CHEMBL1140106, “Blocking estrogen signaling after the hormone: pyrimidine-core inhibitors of estrogen receptor-coactivator binding” (J Med Chem, 2008).

Structures are written as SMILES. pIC50, pKi: −log10 of the molar value.

Experiment [1] concerns the target T1, Estrogen receptor (Homo sapiens, UniProt P03372).
T1 sequence (P03372 whole entry): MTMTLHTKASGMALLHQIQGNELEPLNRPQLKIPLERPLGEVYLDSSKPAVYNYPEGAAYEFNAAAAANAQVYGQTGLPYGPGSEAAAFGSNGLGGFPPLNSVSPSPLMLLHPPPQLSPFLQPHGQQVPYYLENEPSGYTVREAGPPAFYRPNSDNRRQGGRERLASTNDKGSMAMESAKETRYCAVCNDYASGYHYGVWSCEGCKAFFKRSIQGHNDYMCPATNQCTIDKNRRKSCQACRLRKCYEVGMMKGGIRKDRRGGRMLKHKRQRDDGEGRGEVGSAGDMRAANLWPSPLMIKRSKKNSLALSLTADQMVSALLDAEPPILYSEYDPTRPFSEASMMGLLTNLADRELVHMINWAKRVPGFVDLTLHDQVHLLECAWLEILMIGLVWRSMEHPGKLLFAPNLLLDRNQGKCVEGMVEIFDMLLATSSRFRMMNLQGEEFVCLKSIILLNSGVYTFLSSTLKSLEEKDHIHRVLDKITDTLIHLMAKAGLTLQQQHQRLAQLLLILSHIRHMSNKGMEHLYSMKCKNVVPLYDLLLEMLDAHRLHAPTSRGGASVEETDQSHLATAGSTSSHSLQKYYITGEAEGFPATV
Put plainly: Binding affinity to ERalpha assessed as inhibition of fluorescein-labeled nuclear receptor domain of steroid receptor coactivator 3 by TR-FRET assay. The gist of the method:
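Fluorescein-SRC-3-NRD (50 nM) was then added for 1 h at room temperature in the dark. Buffer: 20 mM Tris pH 7.5, 0.01% NP40, 50 mM NaCl. SRC-1 Box II peptide served as positive control.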
(In general: TR-FRET usually uses a lanthanide donor and a delayed reading to cut background.)

For experiment [2], the target named is T1, Estrogen receptor. Put plainly: Antagonist activity at ERalpha in human HEC1 cells assessed as inhibition of estrogen-induced transcriptional activity after 24 hrs by reporter gene assay. The experiment is classed as functional, cell-based, HEC-1. The gist of the method:
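HEC-1 cells, which lack endogenous ER, were lipofectin-transfected with full-length ERα vector, 2ERE-luciferase reporter and pCMV β-gal as internal control. After 6 h the medium was changed to 5% charcoal-dextran-treated calf serum with ligands.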

Another experiment addresses Estrogen receptor beta (Homo sapiens, UniProt Q92731). Put plainly: Binding affinity to ERbeta assessed as inhibition of fluorescein-labeled nuclear receptor domain of steroid receptor coactivator 3 by TR-FRET assay.

Chain of Estrogen receptor beta (Q92731 whole entry, the tested form may be a part): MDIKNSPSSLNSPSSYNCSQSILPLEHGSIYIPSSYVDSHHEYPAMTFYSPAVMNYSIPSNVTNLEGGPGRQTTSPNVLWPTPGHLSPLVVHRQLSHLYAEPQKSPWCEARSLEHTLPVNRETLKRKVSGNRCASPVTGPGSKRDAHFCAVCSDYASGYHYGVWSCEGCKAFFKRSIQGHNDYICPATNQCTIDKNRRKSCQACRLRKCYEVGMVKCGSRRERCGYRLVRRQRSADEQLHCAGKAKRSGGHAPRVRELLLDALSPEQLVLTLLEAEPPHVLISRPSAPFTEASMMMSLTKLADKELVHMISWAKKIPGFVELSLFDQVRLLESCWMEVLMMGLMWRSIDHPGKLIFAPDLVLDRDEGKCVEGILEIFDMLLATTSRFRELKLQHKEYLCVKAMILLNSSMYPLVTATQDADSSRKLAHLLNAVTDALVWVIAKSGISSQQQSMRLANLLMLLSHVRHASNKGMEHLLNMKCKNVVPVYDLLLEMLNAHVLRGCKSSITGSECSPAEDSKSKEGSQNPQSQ

Consider `CC(C)CCc1cc(NCC(C)C)nc(N(C)CC(C)C)n1`, for which the negative-log Ki (pKi) (commonly −log10 of the Ki, conventionally taken in molar units) was 5.14 at Estrogen receptor [1] and < 3.00 on Estrogen receptor beta. In addition, the negative-log IC50 (pIC50) (commonly the IC50 on a negative log10 scale, so that one unit is a factor of ten) at Estrogen receptor [2] is 5.01.
As for `CC(C)CCc1nc(NCc2cccc3ccccc23)cc(NCC(C)C)n1`, the pKi at Estrogen receptor [1] and on Estrogen receptor beta was < 3.00 throughout. Further, at Estrogen receptor [2], the pIC50 was < 3.00.
Take `CC(C)CCc1cc(CCC(C)C)nc(NCc2ccccc2)n1`: the pKi at Estrogen receptor [1] and on Estrogen receptor beta was < 3.00 in each case. Also, at Estrogen receptor [2], the pIC50 was < 3.00.
As for `CC(C)CNc1nc(CCc2cccc3ccccc23)cc(N(CC(C)C)C(=O)OC(C)(C)C)n1`, the pKi on Estrogen receptor [1] and at Estrogen receptor beta was < 3.00 throughout. Also, the pIC50 at Estrogen receptor [2] is < 3.00.
As for `CC(C)CNc1nc(/C=C/c2ccccc2)cc(NCc2ccccc2)n1`, the values for the pKi at Estrogen receptor [1] and on Estrogen receptor beta were 4.80 and < 3.00, respectively. The negative logarithm of the IC50 (pIC50) on Estrogen receptor [2] was 5.01.
Take `CC(C)COc1cc(OCC(C)C)nc(OCC(C)C)n1`: the pKi on Estrogen receptor [1] and on Estrogen receptor beta was < 3.00 throughout. The negative-log IC50 (pIC50) on Estrogen receptor [2] was < 3.00.
As to `CC(C)CCc1cc(NCc2ccccc2)nc(NCc2ccccc2)n1`, the pKi is 5.39 at Estrogen receptor [1] and < 3.00 on Estrogen receptor beta. Moreover, the pIC50 on Estrogen receptor [2] is 5.08.
On to `c1ccc(CCc2cc(NCc3cccc4ccccc34)nc(NCc3cccc4ccccc34)n2)cc1`, for which the negative logarithm of the Ki (pKi) at Estrogen receptor [1] and at Estrogen receptor beta was < 3.00 in each case. Moreover, the pIC50 at Estrogen receptor [2] is < 3.00.
With `CC(C)CCc1cc(NCc2ccccc2)nc(NCC(C)C)n1`, the pKi on Estrogen receptor [1] is 5.24; at Estrogen receptor beta, < 3.00. Also, the pIC50 on Estrogen receptor [2] was 5.24.
Turning to `c1ccc(CCc2cc(CCc3ccccc3)nc(NCc3cccc4ccccc34)n2)cc1`, the pKi at Estrogen receptor [1] and at Estrogen receptor beta was < 3.00 throughout. Besides, the negative-log IC50 (pIC50) on Estrogen receptor [2] was < 3.00.
On to `CC(C)CNc1nc(CCc2ccccc2)cc(CCc2ccccc2)n1`, for which the pKi at Estrogen receptor [1] and on Estrogen receptor beta was < 3.00 each time. Also, the pIC50 at Estrogen receptor [2] was < 3.00.
Regarding `c1ccc(COc2cc(OCc3ccccc3)nc(OCc3ccccc3)n2)cc1`, the negative logarithm of the Ki (pKi) at Estrogen receptor [1] and at Estrogen receptor beta was < 3.00 throughout. The pIC50 at Estrogen receptor [2] is < 3.00.
`CC(C)CNc1nc(/C=C/c2ccccc2)cc(N(C)CC(C)C)n1`: the negative logarithm of the Ki (pKi) on Estrogen receptor [1] and on Estrogen receptor beta was < 3.00 throughout. Moreover, the pIC50 at Estrogen receptor [2] was < 3.00.
With `CC(C)CNc1nc(CCc2ccccc2)cc(NCc2ccccc2)n1`, the pKi on Estrogen receptor [1] was 5.77; on Estrogen receptor beta, < 3.00. In addition, at Estrogen receptor [2], the pIC50 was 5.72.
As for `CC(C)CSc1cc(SCC(C)C)nc(SCC(C)C)n1`, the pIC50 on Estrogen receptor [2] is < 3.00. In addition, the negative logarithm of the Ki (pKi) at Estrogen receptor beta is < 3.00.
In the case of `c1ccc2c(CCc3cc(NCc4cccc5ccccc45)nc(NCc4cccc5ccccc45)n3)cccc2c1`, the pKi at Estrogen receptor [1] and on Estrogen receptor beta was < 3.00 throughout. For the same compound, on Estrogen receptor [2], the pIC50 is < 3.00.
As for `C(=C\c1cc(NCc2ccccc2)nc(NCc2ccccc2)n1)/c1ccccc1`, the pKi on Estrogen receptor [1] and at Estrogen receptor beta was < 3.00 throughout. In addition, the pIC50 at Estrogen receptor [2] was < 3.00.
As to `c1ccc(CSc2cc(SCc3ccccc3)nc(SCc3ccccc3)n2)cc1`, the pKi at Estrogen receptor [1] and at Estrogen receptor beta was < 3.00 each time. For the same compound, at Estrogen receptor [2], the negative-log IC50 (pIC50) is < 3.00.
As to `CC(C)CNc1cc(CCc2cccc3ccccc23)nc(NCC(C)C)n1`, the figures for the negative logarithm of the Ki (pKi) on Estrogen receptor [1] and on Estrogen receptor beta were 5.60 and < 3.00, respectively. On Estrogen receptor [2], the pIC50 was 5.68.
For `CC(C)CCc1cc(NCc2cccc3ccccc23)nc(NCc2ccccc2)n1`, in that order: < 3.00, < 3.00 and < 3.00.
Turning to `CC(C)CNc1nc(/C=C/c2ccccc2)cc(/C=C/c2ccccc2)n1`, the pKi on Estrogen receptor [1] and at Estrogen receptor beta was < 3.00 in each case. Besides, the pIC50 at Estrogen receptor [2] is < 3.00.
Take `CC(C)CCc1cc(NCc2ccccc2)nc(NCc2cccc3ccccc23)n1`: the pKi on Estrogen receptor [1] and at Estrogen receptor beta was < 3.00 throughout. Moreover, the negative-log IC50 (pIC50) on Estrogen receptor [2] is < 3.00.
`C(=C\c1cc(/C=C/c2ccccc2)nc(NCc2ccccc2)n1)/c1ccccc1`: the pKi on Estrogen receptor [1] and on Estrogen receptor beta was < 3.00 throughout. Further, the negative logarithm of the IC50 (pIC50) on Estrogen receptor [2] is < 3.00.
